From ChEMBL document CHEMBL3243954 (J Med Chem, 1979)

What was measured:
Mus musculus [1] = test: Antimetrazol activity in iv dosed mouse assessed as inhibition of metrazol-induced tonic-extensor seizures administered 60 mins prior to metrazol challenge; type: functional
Method in brief: (§1)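 Mice dosed iv with the ester in aqueous solution containing under 10% chremofor. Metrazol 125 mg/kg sc was given 30 or 60 min after the ester. ED50 is the dose preventing tonic-extensor seizures in 50% of mice, derived by probit analysis.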

Mus musculus [2] = species on record: Mus musculus; test: Ratio of ED50 for muscle relaxant activity in mouse to ED50 for antimetrazol activity in mouse measured after 30 mins
Mus musculus [3] = test: Muscle relaxant activity in iv dosed mouse after 30 mins by rotarod test; type: ADME, organism-based; settings: in vivo, 0.5 h
Mus musculus [4] = test: Muscle relaxant activity in iv dosed mouse after 60 mins by rotarod test; type: ADME, organism-based; settings: in vivo, 1 h
[5] = Drug metabolism in mouse liver microsomes assessed as rate of esterase-mediated compound hydrolysis measured per mg of protein by pH stat based titrimetric analysis; type: ADME
Mus musculus [6] = test: Antimetrazol activity in iv dosed mouse assessed as inhibition of metrazol-induced tonic-extensor seizures administered 30 mins prior to metrazol challenge; type: functional; method in brief: as §1
[7] = (§2) Drug metabolism in mouse liver microsomes assessed as rate of esterase-mediated compound hydrolysis by pH stat based titrimetric analysis; type: ADME; settings: microsomes
Mus musculus [8] = species on record: Mus musculus; test: Ratio of ED50 for muscle relaxant activity in mouse to ED50 for antimetrazol activity in mouse measured after 60 mins
Brain [9] = test: Drug uptake albino mouse brain at 5 mg equivalent of oxazepam/kg, iv after 120 mins measured per gm of tissue by thin-layer chromatography; type: ADME, organism-based; settings: in vivo, 2 h
Brain [10] = test: Drug uptake albino mouse brain at 5 mg equivalent of oxazepam/kg, iv after 60 mins measured per gm of tissue by thin-layer chromatography; type: ADME, organism-based; settings: in vivo, 1 h
Liver [11] = test: Drug metabolism in albino mouse liver assessed as total metabolite concentration at 5 mg equivalent of oxazepam/kg, iv after 1 min by thin layer chromatography; type: ADME, organism-based; settings: in vivo
Method in brief: (§3)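 Liver was dried and its total radioactivity, the sum of metabolites, was measured on a carbon-tritium analyzer. Values are means of four mice (±SE).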

Brain [12] = test: Drug uptake albino mouse brain at 5 mg equivalent of oxazepam/kg, iv after 10 mins measured per gm of tissue by thin-layer chromatography; type: ADME, organism-based; settings: in vivo
Brain [13] = test: Drug uptake albino mouse brain at 5 mg equivalent of oxazepam/kg, iv after 20 mins measured per gm of tissue by thin-layer chromatography; type: ADME, organism-based; settings: in vivo
Brain [14] = test: Drug uptake albino mouse brain at 5 mg equivalent of oxazepam/kg, iv after 1 min measured per gm of tissue by thin-layer chromatography; type: ADME, organism-based; settings: in vivo
Brain [15] = test: Drug uptake albino mouse brain at 5 mg equivalent of oxazepam/kg, iv after 3 mins measured per gm of tissue by thin-layer chromatography; type: ADME, organism-based; settings: in vivo, 0.05 h
Brain [16] = test: Drug uptake albino mouse brain at 5 mg equivalent of oxazepam/kg, iv after 40 mins measured per gm of tissue by thin-layer chromatography; type: ADME, organism-based; settings: in vivo
Liver [17] = test: Drug metabolism in albino mouse liver assessed as total metabolite concentration at 5 mg equivalent of oxazepam/kg, iv after 5 mins by thin layer chromatography; type: ADME, organism-based; settings: in vivo; method in brief: as §3
Liver [18] = test: Drug metabolism in albino mouse liver assessed as total metabolite concentration at 5 mg equivalent of oxazepam/kg, iv after 10 mins by thin layer chromatography; type: ADME, organism-based; settings: in vivo; method in brief: as §3
Liver [19] = test: Drug metabolism in albino mouse liver assessed as total metabolite concentration at 5 mg equivalent of oxazepam/kg, iv after 3 mins by thin layer chromatography; type: ADME, organism-based; settings: in vivo, 0.05 h; method in brief: as §3
Brain [20] = test: Drug uptake albino mouse brain at 5 mg equivalent of oxazepam/kg, iv after 5 mins measured per gm of tissue by thin-layer chromatography; type: ADME, organism-based; settings: in vivo
Brain [21] = test: Drug uptake albino mouse brain at 5 mg equivalent of oxazepam/kg, iv after 240 mins measured per gm of tissue by thin-layer chromatography; type: ADME, organism-based; settings: in vivo, 4 h
[22] = Retardation factor, Rm of the compound by thin-layer chromatography; type: physicochemical
Brain [23] = test: Drug uptake albino mouse brain at 10 mg equivalent of oxazepam/kg, iv after 6 mins measured per gm of tissue by thin-layer chromatography; type: ADME, organism-based; settings: in vivo, 0.1 h
Brain [24] = test: Drug uptake albino mouse brain at 10 mg equivalent of oxazepam/kg, iv after 12 mins measured per gm of tissue by thin-layer chromatography; type: ADME, organism-based; settings: in vivo, 0.2 h
Brain [25] = test: Drug uptake albino mouse brain at 10 mg equivalent of oxazepam/kg, iv after 3 mins measured per gm of tissue by thin-layer chromatography; type: ADME, organism-based; settings: in vivo, 0.05 h
Brain [26] = test: Drug uptake albino mouse brain at 10 mg equivalent of oxazepam/kg, iv after 20 mins measured per gm of tissue by thin-layer chromatography; type: ADME, organism-based; settings: in vivo
Brain [27] = test: Drug uptake albino mouse brain at 10 mg equivalent of oxazepam/kg, iv after 40 mins measured per gm of tissue by thin-layer chromatography; type: ADME, organism-based; settings: in vivo
Brain [28] = test: Drug uptake albino mouse brain at 10 mg equivalent of oxazepam/kg, iv after 1 min measured per gm of tissue by thin-layer chromatography; type: ADME, organism-based; settings: in vivo
esterase = test: as §2; type: ADME; settings: liver microsomes
[29] = Mus musculus, iv, read-out: ED50

SMILES | Ratio ED50 (Mus musculus [2]) | ED50 (Mus musculus [3]) [mg/kg] | ED50 (Mus musculus [4]) [mg/kg] | Vmax [5] [nmol/min] | ED50 (Mus musculus [6]) [mg/kg] | Km [7] [µM] | Ratio ED50 (Mus musculus [8]) | Drug uptake (Brain [9]) [nmol] | Drug uptake (Brain [10]) [nmol] | Drug uptake (Brain [12]) [nmol] | Drug uptake (Brain [13]) [nmol] | Drug uptake (Brain [15]) [nmol] | Drug uptake (Brain [16]) [nmol] | Drug uptake (Brain [21]) [nmol] | Rm [22] | also measured
CC(Cc1ccccc1)C(=O)OC1N=C(c2ccccc2)c2cc(Cl)ccc2NC1=O (racemic) | 7.4 | 3.75 | 4.01 | 2.4 | 0.51 | 8.3 | 6.1 |  |  |  |  |  |  |  |  | ED50 (Mus musculus [1]; [29]): 0.66 mg/kg
O=C(CCCc1ccccc1)OC1N=C(c2ccccc2)c2cc(Cl)ccc2N[14C]1=O (stereo unspecified) |  |  |  |  |  |  |  | 15.1 | 9.6 | 2.9 | 6.5 | 0.9 | 9.5 | 12.2 | 0.65 | Drug metabolism (Liver [11]): 80.7 nmol/g; Drug uptake (Brain [14]): 0.4 nmol; Drug metabolism (Liver [17]): 82.3 nmol/g; Drug metabolism (Liver [18]): 40.4 nmol/g; Drug metabolism (Liver [19]): 85.9 nmol/g; Drug uptake (Brain [20]): 0.8 nmol
CC(Cc1ccccc1)C(=O)OC1N=C(c2ccccc2)c2cc(Cl)ccc2NC1=O (stereo in doubt; 11) | 6.8 | 2.67 | 3.83 | 7.3 | 0.39 | 25 | 4.7 |  |  |  |  |  |  |  |  | ED50 (Mus musculus [1]): 0.82 mg/kg
CC(Cc1ccccc1)C(=O)OC1N=C(c2ccccc2)c2cc(Cl)ccc2N[14C]1=O (stereo in doubt; [14C]-11) |  |  |  |  |  |  |  | 11.7 | 12.8 | 5.6 | 7.7 | 2.1 | 10.8 | 7.2 |  | Drug uptake (Brain [20]): 2.6 nmol
O=C1Nc2ccc(Cl)cc2C(c2ccccc2)=NC1O (stereo unspecified) [OXAZEPAM] |  |  |  |  |  |  |  |  |  |  |  |  |  |  |  | ED50 (Mus musculus [1]; [29]): 0.39 mg/kg; ED50 (Mus musculus [6]; [29]): 0.18 mg/kg
COC(=O)CCC(=O)OC1N=C(c2ccccc2)c2cc(Cl)ccc2NC1=O (stereo unspecified) |  |  |  | 125 |  |  |  |  |  |  |  |  |  |  |  | 
CCC(=O)OC1N=C(c2ccccc2)c2cc(Cl)ccc2N[14C]1=O (stereo unspecified) |  |  |  |  |  |  |  |  |  |  |  |  |  |  | -0.03 | Drug uptake (Brain [23]): 24.2 nmol; Drug uptake (Brain [24]): 30.8 nmol; Drug uptake (Brain [25]): 17.5 nmol; Drug uptake (Brain [26]): 41.7 nmol; Drug uptake (Brain [27]): 33 nmol; Drug uptake (Brain [28]): 12.6 nmol
CC(Cc1ccccc1)C(=O)OC1N=C(c2ccccc2)c2cc(Cl)ccc2N[14C]1=O (racemic) |  |  |  |  |  |  |  | 14.2 | 13 | 4.7 | 5.4 | 1.3 | 10 | 5.5 | 0.64 | 
CC(Cc1ccccc1)C(=O)OC1N=C(c2ccccc2)c2cc(Cl)ccc2NC1=O (single isomer, unassigned; (-)) | 3.5 | 2.86 | 2.2 | 2.6 | 0.81 | 8.7 | 2.4 |  |  |  |  |  |  |  |  | ED50 (Mus musculus [1]): 0.92 mg/kg
O=C(Cc1ccccc1)OC1N=C(c2ccccc2)c2cc(Cl)ccc2NC1=O (stereo unspecified) |  |  |  | 12.2 |  |  |  |  |  |  |  |  |  |  |  | Km (esterase): 22.7 µM
